In ChEMBL document CHEMBL4373689, “Ferulic Acid Esters and Withanolides: In Search of Withania somnifera GABAA Receptor Modulators” (J Nat Prod, 2019):
Calls of active or inactive are those of the source. The calls are words filed in the database; no cut-off is given here.

Assays:
[1] = target: T1, GABA-A receptor; anion channel (Rattus norvegicus) (UniProt O09028+P15431+P18506+P18508+P19969+P20236+P23574+P23576+P28471+P28473+P30191+P62813+P63079+P63138+Q91ZM7+Q9ES14); conditions: Sprague-Dawley, 20 uM
[2] = target: T1, GABA-A receptor; anion channel (Rattus norvegicus); test: Activation of GABAA receptor in Sprague-Dawley rat dentate gyrus hippocampal granule neurons assessed as holding current at 10 uM by whole-cell patch-clamp method; format: protein-complex assay
How it was run: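 Rat dentate gyrus granule cells. Holding current was monitored with no electrical stimulation, before and after perfusion of 10 μM compound, to test for direct GABAAR activation.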

[3] = target: T1, GABA-A receptor; anion channel (Rattus norvegicus); test: Modulation of GABAA receptor in electrically stimulated Sprague-Dawley rat dentate gyrus hippocampal granule neurons assessed as decrease in GABA induced IPSC amplitude at 10 uM at holding potential of -65 mV by whole-cell patch-clamp method relative to control; format: protein-complex assay
How it was run: (§1)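 Rat dentate gyrus granule cells gave evoked IPSCs. Stimulus intensity was set at the start of each recording to give about 30% of maximal amplitude, and bicuculline (20 μM) suppression confirmed GABAAR mediation. IPSCs were recorded before and after perfusion of 10 μM compound, and results are given as percent change from baseline (means ± SEM, n = cells).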

[4] = target: T1, GABA-A receptor; anion channel (Rattus norvegicus); test: Modulation of GABAA receptor in electrically stimulated Sprague-Dawley rat dentate gyrus hippocampal granule neurons assessed as GABA induced IPSC amplitude at 10 uM at holding potential of -65 mV by whole-cell patch-clamp method; format: protein-complex assay
How it was run: as §1

[5] = target: T1, GABA-A receptor; anion channel (Rattus norvegicus); test: Modulation of GABAA receptor in electrically stimulated Sprague-Dawley rat dentate gyrus hippocampal granule neurons assessed as increase in GABA induced IPSC amplitude at 10 uM at holding potential of -65 mV by whole-cell patch-clamp method relative to control; format: protein-complex assay
How it was run: as §1

[6] = target: GABA-A receptor; anion channel; test: Modulation of GABAA receptor in electrically stimulated Sprague-Dawley rat dentate gyrus hippocampal granule neurons assessed as potentiation of GABA induced IPSC amplitude at holding potential of -65 mV by whole-cell patch-clamp method; format: protein-complex assay
[7] = target: T1, GABA-A receptor; anion channel (Rattus norvegicus); test: Modulation of GABAA receptor in electrically stimulated Sprague-Dawley rat dentate gyrus hippocampal granule neurons assessed as maximal potentiation of GABA induced IPSC amplitude at 100 uM at holding potential of -65 mV by whole-cell patch-clamp method relative to control; format: protein-complex assay

Structure (SMILES) | Activity [2] | inhibition [3] [%] | Activity [4] | also measured
CN1CCc2cc3c(cc2[C@H]1[C@@H]1OC(=O)c2c1ccc1c2OCO1)OCO3 |  |  |  | inhibition [1]: Active
CC1=C(C)C(=O)O[C@@H]([C@](C)(O)[C@H]2CC[C@H]3[C@@H]4C=CC5=CC=CC(=O)[C@]5(C)[C@H]4CC[C@]23C)C1 | inactive | 28.6 |  | 
CC1=C(CO)C(=O)O[C@@H]([C@@H](C)[C@H]2CC[C@H]3[C@@H]4C[C@H]5O[C@]56[C@@H](O)C=CC(=O)[C@]6(C)[C@H]4CC[C@]23C)C1 | inactive |  | inactive | 
CC1=C(C)C(=O)O[C@@H]([C@H](C)[C@H]2CC[C@H]3[C@@H]4[C@@H]5O[C@@H]5[C@@]5(O)CC=CC(=O)[C@]5(C)[C@H]4CC[C@]23C)C1 | inactive |  |  | Activity [5]: 29.4%
CC1=C(C)C(=O)O[C@@H]([C@@](C)(O)[C@H]2CC[C@H]3[C@@H]4[C@@H]5O[C@@H]5[C@@]5(O)CC=CC(=O)[C@]5(C)[C@H]4CC[C@]23C)C1 | inactive | 20.8 |  | 
COc1cc(/C=C/C(=O)OCCCCCOC(=O)/C=C/c2ccc(O)c(OC)c2)ccc1O | inactive |  | inactive | 
CC1=C(CO)C(=O)O[C@@H]([C@H](C)[C@H]2CC[C@H]3[C@@H]4C=CC5=CC=CC(=O)[C@]5(C)[C@H]4CC[C@]23C)C1 | inactive |  | inactive | 
CCCCCCCCCCCCCCCCCCOC(=O)/C=C/c1ccc(O)c(OC)c1 | inactive | 35.8 |  | 
CCCCCCCCCCCCCCCCCCCCCOC(=O)/C=C/c1ccc(O)c(OC)c1 | inactive |  |  | Activity [5]: 48.2%; EC50 [6]: 7.9 µM; Activity [7]: 74%
CCCCCCCCCCCCCCCCCCCOC(=O)/C=C/c1ccc(O)c(OC)c1 | inactive | 36.5 |  | 
